Consider one molecule from ChEMBL document CHEMBL5329221, “A covalent fragment-based strategy targeting a novel cysteine to inhibit activity of mutant EGFR kinase” (RSC Med Chem, 2023).

Assay [1] concerns the target T1, Epidermal growth factor receptor (Homo sapiens, UniProt P00533, C797S/L858R/T790M). Put plainly: Inhibition of N-terminal His6-tagged human EGFR L858R/T790M/C797S mutant expressed in Sf9 cells assessed as decrease in substrate phosphorylation incubated for 45 mins using Srctide as substrate in presence of 5uM of ATP by microplate reader analysis.
The test system of assay [2] is Epidermal growth factor receptor (Homo sapiens), P00533 [L858R,C775S]. Nature of the assay: Binding affinity to N-terminal His6-tagged human EGFR L858R/C775S mutant expressed in Sf9 cells at pH 7.4 assessed as covalent adduct at +277 Da formation at 0.3 to 1 uM incubated for 1 hrs by LC-MS analysis. The note with it: dose 0.3-1 µM. A digest of the protocol:
(§1)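 EGFR (694-1022) L858R or L858R/C775S as N-terminal His-GST fusions from Sf9 cells, purified by Ni affinity then SEC. Each protein at 0.5 mg/ml was incubated with compound (0.3, 1 or 3 µM) in 20 mM Tris-HCl pH 7.5, 150 mM NaCl, 1 mM TCEP, 5% glycerol, 1 h at room temperature. SDS was added to 1% final, samples boiled 95°C 10 min, then UHPLC-MS.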

In assay [3] the target is T1, Epidermal growth factor receptor. Put plainly: Inhibition of N-terminal His6-tagged human EGFR L858R/T790M/C797S mutant expressed in Sf9 cells assessed as decrease in substrate phosphorylation using Srctide as substrate preincubated for 20 mins followed by substrate addition in presence of 1mM of ATP and measured after 45 mins by microplate reader analysis. A digest of the protocol:
(§2)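 Compound in DMSO was preincubated 0, 20 or 60 min with 250 pg/µL EGFR_TM (residues 694-1022) in 20 mM HEPES pH 7.4, 5 mM MgCl2, 1 mM MnCl2, 0.003% Brij-35, 0.004% Tween-20, 2 mM DTT. […] EDTA stop; phosphorylation read by mobility-shift chip, ex 488/em 530 nm.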

The target in assay [4] is Epidermal growth factor receptor (Homo sapiens) (UniProt P00533). Nature of the assay: Inhibition of wild type human EGFR assessed as decrease in substrate phosphorylation using Srctide as substrate preincubated for 15 mins followed by substrate addition in presence of 1mM of ATP and measured after 45 mins by microplate reader analysis. The note with it: time 60.0 min. A digest of the protocol:
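Wild-type EGFR at 800 ng/mL was preincubated 15 min with 1 µM compound in 100 mM HEPES pH 7.4, 0.003% Brij-35, 0.004% Tween-20, 1 mM DTT. Then 1 mM ATP, 1.5 µM Srctide, 10 mM MgCl2 and 10 mM MnCl2 were added for 45 min. Mobility-shift read.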

Assay [5] deals with Epidermal growth factor receptor (Homo sapiens), P00533 [L858R]. Put plainly: Inhibition of human EGFR L858R mutant assessed as decrease in substrate phosphorylation using Srctide as substrate preincubated for 15 mins followed by substrate addition in presence of 1mM of ATP and measured after 45 mins by microplate reader analysis. The note with it: time 60.0 min. The method, boiled down: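 Panel format: compound at 1 µM final was preincubated 15 min with kinase in 20 mM HEPES pH 7.4, 5 mM MgCl2, 1 mM MnCl2, 0.003% Brij-35, 0.004% Tween-20, 2 mM DTT. ATP (1 mM) and Srctide (1.5 µM) were then added for 45 min. EDTA stop; mobility-shift read, ex 488/em 530 nm.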

For assay [6], the target named is T1, Epidermal growth factor receptor. Nature of the assay: Inhibition of N-terminal His6-tagged human EGFR L858R/T790M/C797S mutant expressed in Sf9 cells assessed as decrease in substrate phosphorylation using Ulight-JAK1 peptide as substrate incubated for 1.5 hrs in presence of ATP by TR-FRET based LANCE Ultra kinase assay. The method, boiled down:
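LANCE Ultra TR-FRET assay with 0.25 nM EGFR_TM, 1 µM ATP, 50 nM ULight-JAK1 peptide, 50 mM HEPES pH 7.5, 10 mM MgCl2, 5 mM MnCl2, 1 mM DTT, 0.015% Brij35, 5% DMSO, 1.5 h at 23°C. EDTA stop, Eu-anti-pTyr PT66, 1 h. Signal is the 665/620 nm ratio, normalised to no-protein controls. IC50 from a four-parameter fit, otherwise % inhibition at the top concentration.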
Background: Time-resolved FRET reads energy transfer from a long-lived donor to a nearby acceptor.

Assay [7] shares this target. Put plainly: Inhibition of N-terminal His6-tagged human EGFR L858R/T790M/C797S mutant expressed in Sf9 cells assessed as decrease in substrate phosphorylation incubated for 45 mins using Srctide as substrate in presence of 1mM of ATP by microplate reader analysis. A digest of the protocol: as §2
The target of assay [8] is MAP kinase-interacting serine/threonine-protein kinase 1 (Homo sapiens) (UniProt Q9BUB5). Nature of the assay: Inhibition of human MNK1 assessed as decrease in substrate phosphorylation using 5FAM-KKKVSRSGLYRSPSMPENLNRPR-COOH as substrate preincubated for 15 mins followed by substrate addition in presence of 1mM of ATP and measured after 45 mins by microplate reader analysis. The note with it: time 60.0 min. The method, boiled down: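 MNK1 at 440 ng/mL was preincubated 15 min with 1 µM compound in 100 mM HEPES pH 7.4, 0.003% Brij-35, 0.004% Tween-20, 1 mM DTT. Then 1 mM ATP, 1.5 µM FL-Peptide 10 and 10 mM MgCl2 were added for 45 min. Mobility-shift read.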
MAP kinase-interacting serine/threonine-protein kinase 1 (Homo sapiens), sequence (Q9BUB5 whole entry, looked up): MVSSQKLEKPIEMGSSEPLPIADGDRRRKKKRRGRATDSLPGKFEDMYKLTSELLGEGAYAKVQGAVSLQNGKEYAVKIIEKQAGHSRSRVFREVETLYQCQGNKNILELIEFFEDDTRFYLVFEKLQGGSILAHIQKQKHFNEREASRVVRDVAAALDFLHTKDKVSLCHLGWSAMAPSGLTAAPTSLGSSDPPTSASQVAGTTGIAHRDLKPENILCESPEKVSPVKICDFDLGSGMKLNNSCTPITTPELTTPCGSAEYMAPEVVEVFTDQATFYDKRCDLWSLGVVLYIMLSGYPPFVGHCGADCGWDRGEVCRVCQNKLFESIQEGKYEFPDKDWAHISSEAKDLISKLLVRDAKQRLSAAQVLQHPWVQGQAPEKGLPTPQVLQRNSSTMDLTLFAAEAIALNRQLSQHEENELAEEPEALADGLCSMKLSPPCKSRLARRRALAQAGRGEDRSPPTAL

The test system of assay [9] is Epidermal growth factor receptor (Homo sapiens), P00533 [L858R]. Put plainly: Binding affinity to N-terminal His6-tagged human EGFR L858R mutant expressed in Sf9 cells at pH 7.4 assessed as covalent adduct at +277 Da formation at 0.3 to 1 uM incubated for 1 hrs by LC-MS analysis. The note with it: dose 0.3-1 µM. A digest of the protocol:
as §1

Assay [10] has as its system Epidermal growth factor receptor (Homo sapiens), P00533 [UNDEFINED MUTATION]. Put plainly: Inhibition of human EGFR d746-750/T790M mutant assessed as decrease in substrate phosphorylation using Srctide as substrate preincubated for 15 mins followed by substrate addition in presence of 1mM of ATP and measured after 45 mins by microplate reader analysis. The note with it: time 60.0 min. The method, boiled down:
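Compound at 1 µM final, 15 min preincubation with mutant EGFR in mutant-EGFR buffer (5 mM MgCl2, 1 mM MnCl2) at 200 ng/mL for T790M/C797S/L858R, 180 ng/mL for d746-750/T790M, and 350 ng/mL for d746-750/T790M/C797S. Then 1 mM ATP plus 1.5 µM Srctide for 45 min. Mobility-shift read.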

Each structure is given as a SMILES string. Active and inactive are the calls of the source. No cut-off for these calls is given here.

What is called IC50 is the concentration that inhibits the measured activity by half. In general, inhibition refers to the drop in the measured response relative to a control, in per cent. As to `C=CC(=O)Nc1cc(-c2cn(C)c3ccccc23)ncn1`, the IC50 in [1] is 0.599 µM; in [3], 0.251 µM; in [6] it was 0.9 µM; in [7], 1.3 µM. In assay [2], the outcome was Active. For the same molecule, the inhibition in [4] was above 80%; in assay [5], above 80%; in assay [8], 26.5%; in assay [10] it was above 80%. For the same molecule, in assay [9], the result was inactive.
